# ChEMBL document CHEMBL4400539, “Discovery of a Novel Chemotype of Histone Lysine Methyltransferase EHMT1/2 (GLP/G9a) Inhibitors: Rational Design, Synthesis, Biological Evaluation, and Co-crystal Structure” (J Med Chem, 2019)
# Active and inactive are the calls of the source. The calls are words filed in the database; no cut-off is given here.
# Key:
# [1] = target: DNA (cytosine-5)-methyltransferase 3A (Homo sapiens) (UniProt Q9Y6K1); assay: Inhibition of N-terminal GST-tagged recombinant full length human DNMT3a (2 to 913 residues) using bacteriophage lambda DNA as substrate preincubated for 20 mins followed by [3H]-SAM and measured after 60 mins by scintillation counting
# Sequence of DNA (cytosine-5)-methyltransferase 3A (Homo sapiens) (Q9Y6K1 whole entry, looked up, the tested form may be a part): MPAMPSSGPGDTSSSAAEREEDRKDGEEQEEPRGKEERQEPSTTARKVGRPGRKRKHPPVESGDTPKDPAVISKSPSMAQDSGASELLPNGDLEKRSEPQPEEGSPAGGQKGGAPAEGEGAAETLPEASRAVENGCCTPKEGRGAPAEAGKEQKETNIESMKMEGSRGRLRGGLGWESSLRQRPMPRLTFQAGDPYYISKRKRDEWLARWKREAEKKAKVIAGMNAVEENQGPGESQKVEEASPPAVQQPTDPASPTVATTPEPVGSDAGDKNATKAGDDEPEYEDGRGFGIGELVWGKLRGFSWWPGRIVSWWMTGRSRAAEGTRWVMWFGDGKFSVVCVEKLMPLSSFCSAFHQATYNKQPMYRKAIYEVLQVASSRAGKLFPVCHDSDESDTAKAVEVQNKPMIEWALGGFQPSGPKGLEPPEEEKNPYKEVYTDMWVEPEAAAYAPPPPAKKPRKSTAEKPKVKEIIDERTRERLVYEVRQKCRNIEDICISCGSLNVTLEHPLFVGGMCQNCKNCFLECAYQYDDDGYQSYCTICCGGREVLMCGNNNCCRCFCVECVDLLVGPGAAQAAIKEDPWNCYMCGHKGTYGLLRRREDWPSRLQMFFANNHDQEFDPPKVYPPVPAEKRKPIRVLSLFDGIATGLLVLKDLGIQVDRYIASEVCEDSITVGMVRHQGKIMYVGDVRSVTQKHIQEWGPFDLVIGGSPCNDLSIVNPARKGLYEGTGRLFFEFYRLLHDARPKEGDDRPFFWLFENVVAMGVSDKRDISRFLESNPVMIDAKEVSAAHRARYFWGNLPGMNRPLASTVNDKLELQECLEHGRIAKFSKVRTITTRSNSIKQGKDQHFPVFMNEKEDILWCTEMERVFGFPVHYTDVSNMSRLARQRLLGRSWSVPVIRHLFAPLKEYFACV
# [2] = target: Histone acetyltransferase p300 (Homo sapiens) (UniProt Q09472); assay: Inhibition of recombinant human P300 at 10 to 25 uM using biotinylated-Histone H4 peptide (1 to 21 residues) as substrate preincubated for 30 mins followed by substrate addition and measured after 60 mins in presence of SAM by AlphaLISA assay relative to control
# Sequence of Histone acetyltransferase p300 (Homo sapiens) (Q09472 whole entry, the tested form may be a part): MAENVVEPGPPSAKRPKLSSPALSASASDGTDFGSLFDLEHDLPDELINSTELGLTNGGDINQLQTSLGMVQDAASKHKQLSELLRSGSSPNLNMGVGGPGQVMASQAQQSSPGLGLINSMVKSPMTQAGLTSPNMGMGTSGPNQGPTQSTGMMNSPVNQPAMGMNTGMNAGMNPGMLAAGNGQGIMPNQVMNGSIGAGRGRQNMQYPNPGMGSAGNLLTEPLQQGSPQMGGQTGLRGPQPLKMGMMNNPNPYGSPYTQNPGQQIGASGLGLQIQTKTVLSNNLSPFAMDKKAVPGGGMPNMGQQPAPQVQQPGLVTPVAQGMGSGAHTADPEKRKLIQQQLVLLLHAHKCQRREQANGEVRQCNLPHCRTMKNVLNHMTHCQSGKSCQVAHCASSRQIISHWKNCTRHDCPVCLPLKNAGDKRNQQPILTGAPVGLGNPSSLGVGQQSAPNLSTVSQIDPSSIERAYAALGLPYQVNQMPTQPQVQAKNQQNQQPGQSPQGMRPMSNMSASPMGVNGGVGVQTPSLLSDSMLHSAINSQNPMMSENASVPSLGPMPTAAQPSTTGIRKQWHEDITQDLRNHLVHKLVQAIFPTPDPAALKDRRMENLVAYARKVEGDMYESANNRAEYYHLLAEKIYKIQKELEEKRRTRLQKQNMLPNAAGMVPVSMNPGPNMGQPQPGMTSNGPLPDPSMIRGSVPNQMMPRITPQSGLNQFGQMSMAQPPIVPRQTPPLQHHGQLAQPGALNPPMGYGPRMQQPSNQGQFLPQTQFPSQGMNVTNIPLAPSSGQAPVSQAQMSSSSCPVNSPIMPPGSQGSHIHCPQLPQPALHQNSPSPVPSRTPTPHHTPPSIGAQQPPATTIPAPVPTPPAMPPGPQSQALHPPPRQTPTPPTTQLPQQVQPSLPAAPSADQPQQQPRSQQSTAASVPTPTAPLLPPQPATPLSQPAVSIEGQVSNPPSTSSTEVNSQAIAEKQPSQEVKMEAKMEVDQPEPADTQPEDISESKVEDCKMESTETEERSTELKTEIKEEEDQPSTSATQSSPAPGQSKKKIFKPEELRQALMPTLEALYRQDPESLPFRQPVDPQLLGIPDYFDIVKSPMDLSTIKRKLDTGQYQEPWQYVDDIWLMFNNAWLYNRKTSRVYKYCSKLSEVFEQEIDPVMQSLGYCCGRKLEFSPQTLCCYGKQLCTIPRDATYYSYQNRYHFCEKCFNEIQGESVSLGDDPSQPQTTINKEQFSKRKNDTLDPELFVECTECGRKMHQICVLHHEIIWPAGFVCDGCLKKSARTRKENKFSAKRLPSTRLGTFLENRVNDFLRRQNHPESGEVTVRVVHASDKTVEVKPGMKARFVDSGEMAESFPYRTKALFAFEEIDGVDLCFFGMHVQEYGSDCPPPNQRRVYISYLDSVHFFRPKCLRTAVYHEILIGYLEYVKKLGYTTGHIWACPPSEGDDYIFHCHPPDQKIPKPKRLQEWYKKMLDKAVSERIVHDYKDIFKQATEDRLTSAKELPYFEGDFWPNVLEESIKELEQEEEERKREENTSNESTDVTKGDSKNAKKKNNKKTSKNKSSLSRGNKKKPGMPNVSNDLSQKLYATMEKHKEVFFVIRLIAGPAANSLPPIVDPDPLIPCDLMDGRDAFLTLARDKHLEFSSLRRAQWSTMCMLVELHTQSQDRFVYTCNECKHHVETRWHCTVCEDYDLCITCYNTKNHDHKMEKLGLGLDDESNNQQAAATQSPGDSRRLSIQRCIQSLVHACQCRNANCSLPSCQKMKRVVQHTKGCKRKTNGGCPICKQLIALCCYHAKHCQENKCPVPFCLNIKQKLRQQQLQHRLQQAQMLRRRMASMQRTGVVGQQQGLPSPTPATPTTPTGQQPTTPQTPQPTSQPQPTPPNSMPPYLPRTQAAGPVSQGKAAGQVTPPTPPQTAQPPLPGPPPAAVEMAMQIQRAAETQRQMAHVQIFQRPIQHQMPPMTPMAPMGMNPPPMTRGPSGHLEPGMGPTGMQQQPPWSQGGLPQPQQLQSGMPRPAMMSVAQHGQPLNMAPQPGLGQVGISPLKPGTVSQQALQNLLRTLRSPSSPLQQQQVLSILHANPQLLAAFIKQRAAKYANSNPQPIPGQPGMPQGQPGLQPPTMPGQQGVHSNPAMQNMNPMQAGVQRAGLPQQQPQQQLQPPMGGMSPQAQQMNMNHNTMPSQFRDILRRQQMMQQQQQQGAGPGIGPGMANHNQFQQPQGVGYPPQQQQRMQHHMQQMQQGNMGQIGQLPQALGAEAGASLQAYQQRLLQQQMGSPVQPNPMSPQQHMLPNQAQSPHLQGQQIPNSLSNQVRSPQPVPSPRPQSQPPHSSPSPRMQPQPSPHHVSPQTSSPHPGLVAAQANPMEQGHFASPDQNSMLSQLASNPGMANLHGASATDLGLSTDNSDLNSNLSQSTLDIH
# [3] = target: T1, Histone-lysine N-methyltransferase EHMT1 (Homo sapiens) (UniProt Q9H9B1); assay: Inhibition of recombinant human GLP at 10 uM using biotinylated-Histone H3 peptide (1 to 21 residues) after 30 mins by AlphaLISA assay relative to control
# T1 sequence (whole entry): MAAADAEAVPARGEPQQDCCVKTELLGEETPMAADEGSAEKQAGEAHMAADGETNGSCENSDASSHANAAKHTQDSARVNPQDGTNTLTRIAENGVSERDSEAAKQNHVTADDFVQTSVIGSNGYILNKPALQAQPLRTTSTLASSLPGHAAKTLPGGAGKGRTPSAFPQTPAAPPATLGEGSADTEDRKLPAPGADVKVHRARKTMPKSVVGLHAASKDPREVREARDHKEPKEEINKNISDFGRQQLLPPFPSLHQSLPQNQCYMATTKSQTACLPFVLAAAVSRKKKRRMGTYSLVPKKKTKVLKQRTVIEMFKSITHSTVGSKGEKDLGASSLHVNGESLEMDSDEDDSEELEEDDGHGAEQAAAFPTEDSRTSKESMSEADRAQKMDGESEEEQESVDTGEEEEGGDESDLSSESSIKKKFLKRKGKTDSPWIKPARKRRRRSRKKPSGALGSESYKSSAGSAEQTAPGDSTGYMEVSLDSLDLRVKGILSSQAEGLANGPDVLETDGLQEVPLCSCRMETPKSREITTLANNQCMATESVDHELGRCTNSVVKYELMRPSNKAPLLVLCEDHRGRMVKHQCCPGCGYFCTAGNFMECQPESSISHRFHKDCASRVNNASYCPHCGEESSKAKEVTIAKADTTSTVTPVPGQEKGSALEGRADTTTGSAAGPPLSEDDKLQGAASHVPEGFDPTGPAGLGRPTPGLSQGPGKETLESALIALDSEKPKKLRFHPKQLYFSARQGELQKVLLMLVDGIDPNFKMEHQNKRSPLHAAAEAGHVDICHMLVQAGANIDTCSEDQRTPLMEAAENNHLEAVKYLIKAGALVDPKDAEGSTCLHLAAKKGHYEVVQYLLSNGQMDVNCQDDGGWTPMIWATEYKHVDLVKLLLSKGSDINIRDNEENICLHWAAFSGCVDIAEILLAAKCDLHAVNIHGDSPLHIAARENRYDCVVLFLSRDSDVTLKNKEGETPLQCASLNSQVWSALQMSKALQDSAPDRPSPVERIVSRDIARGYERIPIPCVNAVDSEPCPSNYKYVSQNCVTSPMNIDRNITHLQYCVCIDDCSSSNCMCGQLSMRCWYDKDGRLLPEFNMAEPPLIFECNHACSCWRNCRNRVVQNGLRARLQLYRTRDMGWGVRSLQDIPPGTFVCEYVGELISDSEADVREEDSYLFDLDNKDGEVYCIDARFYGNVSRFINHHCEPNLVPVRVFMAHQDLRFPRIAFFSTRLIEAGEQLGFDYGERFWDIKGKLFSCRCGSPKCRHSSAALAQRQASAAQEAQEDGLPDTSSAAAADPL
# [4] = system: MCF7; assay: Cytotoxicity against human MCF7 cells assessed as reduction in cell viability at 0.05 to 50 uM after 24 hrs by MTT assay; assay type: cell-based; conditions: mcf7, 24 h
# Method in brief: (§1)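 MCF-7, MDA-MB-231 and U-343 cells exposed 24, 48 and 72 h to 0.05, 0.5, 5 and 50 μM compound; viability by MTT reduction to formazan versus vehicle; mean ± SD of at least three independent experiments.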
# [5] = Cytotoxicity against human U343MG cells assessed as reduction in cell viability up to 5 uM after 72 hrs by MTT assay; assay type: cell-based; method in brief: as §1
smiles,measurement,setting,value
COc1cc2c(cc1OCCCN1CCCC1)N=C(C1CCCCC1)CN=C2NC1CCN(C(C)C)CC1,inhibition,[1],inactive
same,inhibition,[2],inactive
same,inhibition,[3],95%
same,Activity,[4],Non-Toxic
same,Activity,[5],Non-Toxic
